According to ChEMBL document CHEMBL4842317, “Discovery of novel 3-hydroxyandrosta-5,7-Diene-17-Carboxylic acid derivatives as anti-inflammatory bowel diseases (IBD) agents” (Eur J Med Chem, 2021):
Activity calls are given as the source filed them. The rule behind the calls is not given here.

Assays:
[1] = system: RAW264.7; experiment: Cytotoxicity against mouse RAW264.7 cells assessed as reduction in cell viability at 3 to 100 uM incubated for 24 hrs by MTT assay; assay type: cell-based; conditions: raw264.7, 24 h, dose 3-100 µM
How it was run: (§1)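 RAW 264.7 cells are seeded at 1.0 × 10^4 per well and incubated overnight. Compounds are added at concentrations from 100 μM downward, with or without LPS (100 ng/mL), for 24 h. MTT (0.5 mg/mL) is added for 4 h and the formazan is dissolved in DMSO for the read-out.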

[2] = system: RAW264.7; experiment: Antiinflammatory activity against mouse RAW264.7 cells assessed as inhibition of LPS-induced NO production measured after 24 hrs by Griess assay; assay type: functional, cell-based; conditions: RAW264.7, 24 h
How it was run: (§2)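 RAW 264.7 cells (1 × 10^5 cells/mL) are cultured 24 h, stimulated with LPS (100 ng/mL final), and treated with compounds from 100 μM downward for 24 h in DMEM with 10% FBS. Medium nitrite is measured by Griess reaction (sulfanilamide, naphthylethylenediamine, phosphoric acid, 10 min, room temperature, dark). Mean + SD from three independent experiments.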

[3] = system: RAW264.7; experiment: Cytotoxicity against mouse RAW264.7 cells assessed as reduction in cell viability at 3 to 100 uM incubated for 24 hrs in presence of LPS by MTT assay; assay type: cell-based; conditions: raw264.7, 24 h, dose 3-100 µM; how it was run: as §1
[4] = system: RAW264.7; experiment: Antiinflammatory activity against mouse RAW264.7 cells assessed as inhibition of LPS-induced NO production at 20 uM after 24 hrs by Griess assay; assay type: functional; how it was run: as §2
[5] = system: RAW264.7; experiment: Antiinflammatory activity against mouse RAW264.7 cells assessed as decrease in LPS-induced TNF-alpha mRNA expression at 20 uM in presence of LPS by qRT-PCR analysis; assay type: functional, cell-based
How it was run: (§3)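 RAW 264.7 cells are grown 12 h in six-well plates, then exposed to LPS (100 ng/ml) plus compound for 8 h. Reverse transcription is followed by SYBR Green qPCR with GAPDH as internal control. Relative expression is calculated by 2^-ΔΔCT versus the untreated control. Mean + SD from three independent experiments.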

[6] = system: RAW264.7; experiment: Antiinflammatory activity against mouse RAW264.7 cells assessed as decrease in LPS-induced NF-kappB mRNA expression at 20 uM in presence of LPS by qRT-PCR analysis; assay type: functional, cell-based; how it was run: as §3
[7] = system: RAW264.7; experiment: Antiinflammatory activity against mouse RAW264.7 cells assessed as inhibition of LPS-induced iNOS mRNA expression at 20 uM incubated for 8 hrs in presence of LPS by qRT-PCR analysis; assay type: functional, cell-based; how it was run: as §3
[8] = system: RAW264.7; experiment: Antiinflammatory activity against mouse RAW264.7 cells assessed as inhibition of LPS-induced COX2 mRNA expression at 20 uM incubated for 8 hrs in presence of LPS by qRT-PCR analysis; assay type: functional, cell-based; how it was run: as §3
[9] = system: RAW264.7; experiment: Antiinflammatory activity against mouse RAW264.7 cells assessed as decrease in LPS-induced IL-1beta mRNA expression at 20 uM in presence of LPS by qRT-PCR analysis; assay type: functional, cell-based; how it was run: as §3
[10] = system: RAW264.7; experiment: Antiinflammatory activity against mouse RAW264.7 cells assessed as inhibition of LPS-induced MCP-1 mRNA expression at 20 uM in presence of LPS by qRT-PCR analysis; assay type: functional, cell-based; how it was run: as §3
[11] = system: RAW264.7; experiment: Antiinflammatory activity against mouse RAW264.7 cells assessed as decrease in LPS-induced IL-6 mRNA expression at 20 uM in presence of LPS by qRT-PCR analysis; assay type: functional, cell-based; how it was run: as §3

SMILES | Activity [1] | IC50 [2] | Activity [3] | inhibition at 20 µM [4] | Activity [5] | Activity [6] | Activity [7] | Activity [8] | Activity [9] | Activity [10] | Activity [11]
C[C@]12CC[C@H]3[C@@H](CC=C4C[C@@H](O)CC[C@@]43C)[C@@H]1CC[C@@H]2C(=O)NC1CCCCC1 | Non-Toxic | > 20 µM | Non-Toxic | 47.8% |  |  |  |  |  |  | 
CC(C)NC(=O)[C@H]1CC[C@H]2[C@@H]3CC=C4C[C@@H](O)CC[C@]4(C)[C@H]3CC[C@]12C | Non-Toxic | > 20 µM | Non-Toxic | 7.84% |  |  |  |  |  |  | 
CC(C)(O)CNC(=O)[C@H]1CC[C@H]2[C@@H]3CC=C4C[C@@H](O)CC[C@]4(C)[C@H]3CC[C@]12C | Non-Toxic | > 20 µM | Non-Toxic | 38.8% |  |  |  |  |  |  | 
CCCCNC(=O)[C@H]1CC[C@H]2[C@@H]3CC=C4C[C@@H](O)CC[C@]4(C)[C@H]3CC[C@]12C | Non-Toxic | > 20 µM | Non-Toxic | 44.4% |  |  |  |  |  |  | 
C[C@]12CC[C@H]3[C@@H](CC=C4C[C@@H](O)CC[C@@]43C)[C@@H]1CC[C@@H]2C(=O)NCCc1ccccc1 | Non-Toxic | > 20 µM | Non-Toxic | 45.4% |  |  |  |  |  |  | 
CC(=O)NCCNC(=O)[C@H]1CC[C@H]2[C@@H]3CC=C4C[C@@H](O)CC[C@]4(C)[C@H]3CC[C@]12C | Non-Toxic | > 20 µM | Non-Toxic | 16.1% |  |  |  |  |  |  | 
C[C@]12CC[C@H]3[C@@H](CC=C4C[C@@H](O)CC[C@@]43C)[C@@H]1CC[C@@H]2C(=O)NCCO | Non-Toxic | > 20 µM | Non-Toxic | 41.1% |  |  |  |  |  |  | 
C[C@]12CC[C@H]3[C@@H](CC=C4C[C@@H](O)CC[C@@]43C)[C@@H]1CC[C@@H]2C(=O)NCCCn1ccnc1 | Non-Toxic | > 20 µM | Non-Toxic | 50.4% |  |  |  |  |  |  | 
CCC[C@](C)(O)[C@H]1CC[C@H]2C3=CC=C4C[C@@H](O)CC[C@]4(C)[C@H]3CC[C@@]21C | Non-Toxic | > 20 µM | Non-Toxic | 55.3% |  |  |  |  |  |  | 
COC(=O)[C@H]1CC[C@H]2C3=CC=C4C[C@@H](O)CC[C@]4(C)[C@H]3CC[C@]12C | Non-Toxic | > 20 µM | Non-Toxic | 21.8% |  |  |  |  |  |  | 
C[C@]12CC[C@H]3[C@@H](CC=C4C[C@@H](O)CC[C@@]43C)[C@@H]1CC[C@@H]2C(=O)NCCN1CCOCC1 | Non-Toxic | > 20 µM | Non-Toxic | 36.4% |  |  |  |  |  |  | 
C[C@]12CC[C@H]3[C@@H](CC=C4C[C@@H](O)CC[C@@]43C)[C@@H]1CC[C@@H]2C(=O)Nc1n[nH]cc1C#N | Non-Toxic | > 20 µM | Non-Toxic | 24.9% |  |  |  |  |  |  | 
C[C@]12CC[C@H]3[C@@H](CC=C4C[C@@H](O)CC[C@@]43C)[C@@H]1CC[C@@H]2C(=O)NCCN1CCCC1 | Non-Toxic | 31.3 µM | Non-Toxic | 50.4% |  |  |  |  |  |  | 
CCN(CC)C(=O)[C@H]1CC[C@H]2[C@@H]3CC=C4C[C@@H](O)CC[C@]4(C)[C@H]3CC[C@]12C | Non-Toxic | > 20 µM | Non-Toxic | 25.5% |  |  |  |  |  |  | 
C[C@]12CC[C@H]3[C@@H](CC=C4C[C@@H](O)CC[C@@]43C)[C@@H]1CC[C@@H]2C(=O)NCCc1cccs1 | Non-Toxic | 21.2 µM | Non-Toxic | 55.6% |  |  |  |  |  |  | 
Cc1ccn(C(=O)[C@H]2CC[C@H]3[C@@H]4CC=C5C[C@@H](O)CC[C@]5(C)[C@H]4CC[C@]23C)n1 | Non-Toxic | > 20 µM | Non-Toxic | 35.8% |  |  |  |  |  |  | 
CCOC(=O)[C@H]1CC[C@H]2C3=CC=C4C[C@@H](O)CC[C@]4(C)[C@H]3CC[C@]12C | Non-Toxic | > 20 µM | Non-Toxic | 11.3% |  |  |  |  |  |  | 
CCCNC(=O)[C@H]1CC[C@H]2[C@@H]3CC=C4C[C@@H](O)CC[C@]4(C)[C@H]3CC[C@]12C | Non-Toxic | 15.6 µM | Non-Toxic | 72.8% | inactive | Active | inactive | Active | inactive | Active | inactive
CC(C)CCNC(=O)[C@H]1CC[C@H]2[C@@H]3CC=C4C[C@@H](O)CC[C@]4(C)[C@H]3CC[C@]12C | Non-Toxic | 11.3 µM | Non-Toxic | 59.2% |  |  |  |  |  |  | 
CCCCOC(=O)[C@H]1CC[C@H]2C3=CC=C4C[C@@H](O)CC[C@]4(C)[C@H]3CC[C@]12C | Non-Toxic | > 20 µM | Non-Toxic | 37.8% |  |  |  |  |  |  | 
CCCOC(=O)[C@H]1CC[C@H]2C3=CC=C4C[C@@H](O)CC[C@]4(C)[C@H]3CC[C@]12C | Non-Toxic | 9.02 µM | Non-Toxic | 89.4% | Active | Active | Active | Active | Active | Active | Active
CC[C@](C)(O)[C@H]1CC[C@H]2C3=CC=C4C[C@@H](O)CC[C@]4(C)[C@H]3CC[C@@]21C | Non-Toxic | 27 µM | Non-Toxic | 52.5% |  |  |  |  |  |  | 
CCCC[C@](C)(O)[C@H]1CC[C@H]2C3=CC=C4C[C@@H](O)CC[C@]4(C)[C@H]3CC[C@@]21C | Non-Toxic | > 20 µM | Non-Toxic | 28.8% |  |  |  |  |  |  | 
C[C@]12CC[C@H]3[C@@H](CC=C4C[C@@H](O)CC[C@@]43C)[C@@H]1CC[C@@H]2C(=O)NC1CC1 | Non-Toxic | > 20 µM | Non-Toxic | 40.5% |  |  |  |  |  |  | 
C[C@]12CC[C@H]3[C@@H](CC=C4C[C@@H](O)CC[C@@]43C)[C@@H]1CC[C@@H]2C(=O)N1CCCCC1 | Non-Toxic | > 20 µM | Non-Toxic | 37.4% |  |  |  |  |  |  | 
